Nine compounds from PMC3057461 (Chemistry & biology, 2011) can be followed below.

In one experiment the target is DnaK-DnaJ complex (Escherichia coli, UniProt P0A6Y8). Nature of the experiment: ATPase assay of the DnaK-DnaJ system. Format: biochemical. Conditions: for effect on stimulatory activity of DnaJ on DnaK ATPase: DnaJ titration.
Another experiment concerns the target DnaJ (Escherichia coli, UniProt P08622). The experiment can be described thus: Isothermal calorimetry. Format: binding. Conditions: DnaJ 10 μM; titrations noisy.
A further experiment addresses DnaK K106A (Escherichia coli, UniProt P0A6Y8, K106A). The experiment can be described thus: Tryptophan fluorescence quench, DnaK K106A control mutant. Format: binding. Summed up: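 DnaK alanine mutants were used at 3 μM with 1 mM ATP. Test compound was added at various concentrations, and quench of intrinsic tryptophan fluorescence was read at 342 nm (Ex 295 nm). Readings from controls lacking DnaK were subtracted, and apparent affinity was derived from the concentration series.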

The next experiment addresses DnaK-DnaJ-GrpE (Escherichia coli, UniProt P0A6Y8). The experiment can be described thus: ATPase assay of DnaK-DnaJ in the presence of GrpE. Format: biochemical. Conditions: saturating GrpE (2 μM); DnaK 0.6 μM, DnaJ 1 μM. In a few lines:
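Purified E. coli DnaK (0.6 μM) and DnaJ (1 μM), with His-tags cleaved, were run in the established ATPase assay with GrpE at 2 μM or a range of GrpE levels. Test compound was given as a dose series, and IC50 was taken from the dose response. Values are means of triplicates ± SEM.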

A further experiment concerns the target DnaK-J domain (Escherichia coli, UniProt P0A6Y8). The experiment can be described thus: J domain stimulation of DnaK ATP turnover. Format: biochemical. Summed up: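 For J-domain-stimulated turnover, His-tagged DnaJ J domain (residues 2–108) was purified with an extra gel-filtration step and stored in Tris pH 7.5 with 150 mM KCl and 5 mM MgCl2. It was then run in the established DnaK ATPase assay. Results are means of triplicates ± SEM.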

The next experiment has as its target DnaK (wild type) (Escherichia coli, UniProt P0A6Y8). Nature of the experiment: Tryptophan fluorescence quench, apparent affinity of myricetin for DnaK. Format: binding. Conditions: apparent affinity (Kapp), wild type DnaK 3 μM, ATP 1 mM. Summed up: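 Test compound was added at various concentrations to wild-type DnaK, read at 342 nm (Ex 295 nm) for tryptophan fluorescence quench. Conditions were 5 μM nucleotide-free DnaK alone, 5 μM DnaK with 2 mM ATP, or 3 μM DnaK with 1 mM ATP. Apo-DnaK was eluted from the ATP column with 1 M NaCl. DnaK-free controls were subtracted. Triplicates, ± SEM.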

The next experiment concerns the target DnaK-DnaJ (Escherichia coli, UniProt P0A6Y8). Format: binding. Summed up:
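Firefly luciferase was partially digested and adsorbed onto microtiter wells. DnaK was added with DnaJ titrated, in the presence or absence of test compound. Bound DnaK was detected with an anti-DnaK antibody. Each point is the mean of triplicates ± SEM.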

The target in another experiment is DnaK-DnaJ interaction (Escherichia coli, UniProt P0A6Y8). The experiment can be described thus: DnaK-DnaJ interaction by FRET. Format: binding. Particulars: for effect on binding of DnaJ to DnaK: ATP 2 mM.
For experiment [1], the target named is T1, DnaK (Escherichia coli, UniProt P0A6Y8). The experiment can be described thus: Peptide substrate. Format: biochemical. Conditions: model substrate NRLLLTG. In a few lines:
(§1)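 ATP turnover was measured for purified E. coli DnaK (His-tag cleaved) in the established ATPase assay, alone or with the stimulating partner named. Results are means of triplicates ± SEM.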

Experiment [2] deals with J domain (residues 2–108) (Escherichia coli, UniProt P08622). Nature of the experiment: Isothermal calorimetry. Format: binding. Particulars: truncated J domain residues 2–108.
Experiment [3] concerns the target T1, DnaK. Nature of the experiment: Tryptophan fluorescence response of DnaK to ATP binding. Conditions: myricetin 100 μM, DnaK 5 μM, ATP 100 μM. In a few lines:
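Apo-DnaK (6 μM) was preincubated with test compound (125 μM) for 1 h at 37 °C. Then 500 μM ATP or buffer (Tris, KCl, MgCl2, pH 7.4) was added as one-fifth of the final volume; these are pre-mix concentrations. Tryptophan emission was scanned from 300–400 nm at 295 nm excitation. Runs were done in triplicate.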

For experiment [4], the target named is T1, DnaK. Nature of the experiment: Intrinsic ATPase activity of DnaK. Format: biochemical. Summed up: as §1
The target of a further experiment is DnaK-GrpE (Escherichia coli, UniProt P0A6Y8). The experiment can be described thus: GrpE-mediated stimulation of DnaK ATP turnover. Format: biochemical. In a few lines: as §1
Where [5] appears, read: read-out: IC50 against the DnaK-DnaJ system, DnaK 0.6 μM, DnaJ 1 μM.

Where two headings read alike, the source gives them in different places. A value given as a limit tells only on which side of the number the result lay.

What is called IC50 is the concentration needed to halve the response being measured. As a reminder, the inhibition is the drop in the measured response relative to a control, in per cent.

T1 sequence (P0A6Y8 whole entry): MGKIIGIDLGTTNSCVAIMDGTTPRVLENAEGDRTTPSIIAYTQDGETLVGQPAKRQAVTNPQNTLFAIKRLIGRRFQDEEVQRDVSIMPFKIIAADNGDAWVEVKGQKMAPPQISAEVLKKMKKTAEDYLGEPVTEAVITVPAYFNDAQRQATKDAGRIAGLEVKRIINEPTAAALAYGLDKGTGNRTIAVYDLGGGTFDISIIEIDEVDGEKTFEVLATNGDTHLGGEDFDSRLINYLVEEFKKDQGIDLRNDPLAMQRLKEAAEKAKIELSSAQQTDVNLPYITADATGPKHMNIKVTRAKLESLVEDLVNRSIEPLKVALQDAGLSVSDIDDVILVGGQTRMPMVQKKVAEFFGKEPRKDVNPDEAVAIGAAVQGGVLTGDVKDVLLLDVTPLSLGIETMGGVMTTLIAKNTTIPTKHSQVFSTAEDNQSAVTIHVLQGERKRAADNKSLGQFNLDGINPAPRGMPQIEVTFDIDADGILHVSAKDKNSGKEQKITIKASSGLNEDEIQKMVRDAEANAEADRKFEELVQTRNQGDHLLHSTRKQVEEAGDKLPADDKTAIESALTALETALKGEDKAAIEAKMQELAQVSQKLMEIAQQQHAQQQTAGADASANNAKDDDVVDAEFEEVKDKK
Sequence of DnaK-DnaJ interaction (P0A6Y8 whole entry): as above
Sequence of DnaK-DnaJ complex (P0A6Y8 whole entry, one chain of several): as the sequence (P0A6Y8 whole entry) above
Sequence of DnaK-DnaJ (P0A6Y8 whole entry): as above
Sequence of DnaJ (P08622 whole entry): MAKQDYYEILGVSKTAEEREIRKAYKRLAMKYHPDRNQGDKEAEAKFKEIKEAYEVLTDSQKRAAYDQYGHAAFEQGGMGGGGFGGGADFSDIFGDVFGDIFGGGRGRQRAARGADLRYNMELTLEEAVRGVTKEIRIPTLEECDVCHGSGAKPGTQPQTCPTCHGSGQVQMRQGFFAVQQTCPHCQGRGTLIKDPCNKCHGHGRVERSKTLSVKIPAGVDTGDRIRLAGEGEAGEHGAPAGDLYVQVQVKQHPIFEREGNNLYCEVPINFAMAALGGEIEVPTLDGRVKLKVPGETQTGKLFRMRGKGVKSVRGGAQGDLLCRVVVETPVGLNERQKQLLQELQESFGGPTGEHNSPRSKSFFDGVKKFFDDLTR
Sequence of DnaK (wild type) (P0A6Y8 whole entry): as the sequence (P0A6Y8 whole entry) above
Sequence of DnaK-GrpE (P0A6Y8 whole entry): as above
Sequence of DnaK-DnaJ-GrpE (P0A6Y8 whole entry): as above
Sequence of J domain (residues 2–108) (P08622 2-108): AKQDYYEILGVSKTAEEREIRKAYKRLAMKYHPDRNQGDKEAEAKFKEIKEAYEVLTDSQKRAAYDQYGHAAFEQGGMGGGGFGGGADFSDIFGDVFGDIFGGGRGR

In turn, `O=C(O[C@@H]1Cc2c(O)cc(O)cc2O[C@@H]1c1ccc(O)c(O)c1)c1cc(O)c(O)c(O)c1` [ECG, epicatechin-3-gallate] gave an IC50 at DnaK-DnaJ complex of 6 ± 0.9 µM.

As for `COc1cc(OC)c2c(=O)c(O)c(-c3ccc(OC)c(OC)c3)oc2c1` [QTE, quercetin tetramethyl (5,7,3′,4′) ether], the half-maximal inhibitory concentration (IC50) on DnaK-DnaJ complex (setting [5]) is above 200 µM.

For `O=c1cc(-c2cc(O)c(O)c(O)c2)oc2cc(O)cc(O)c12` [hieracin], the IC50 on DnaK-DnaJ complex (setting [5]) was 28.2 µM.

`O=c1c(O)c(-c2ccc(O)cc2)oc2cc(O)cc(O)c12` [kaempferol]: at DnaK-DnaJ complex, the IC50 was above 200 µM.

For the compound `O=c1cc(-c2ccc(O)c(O)c2)oc2cc(O)cc(O)c12` [luteolin], the IC50 at DnaK-DnaJ complex is 9.4 µM.

`O=c1c(O)c(-c2cc(O)c(O)c(O)c2)oc2cc(O)cc(O)c12` [myricetin]: the “binding to DnaJ by ITC” value at DnaJ is “no apparent affinity”. The values for the Kd on DnaK K106A and on DnaK (wild type) were 43 ± 5 µM and 55 ± 7 µM, respectively. For the same compound, at DnaK-DnaJ-GrpE, the “apparent affinity of myricetin in the presence of DnaJ and GrpE” value is listed as “significantly enhanced”. Further, the “effect on J domain stimulatory activity” value on DnaK-J domain was “able to block”. Also, inhibition against DnaK-DnaJ complex was half-maximal at 14.5 µM (IC50). For the same compound, the “inhibition (up to, maximal)” value against DnaK-DnaJ complex (DnaK 0.6 μM, DnaJ 1 μM) is given as “up to 75%”. Also, the “effect on stimulatory activity of DnaJ on DnaK ATPase” value on DnaK-DnaJ complex (myricetin 50 μM) was “dramatically weakened”; on DnaK-DnaJ complex (myricetin 200 μM), “completely suppressed”. The inhibition at 200 µM at DnaK-DnaJ complex (read-out: percent inhibition) amounted to 75%. Moreover, the “decrease of maximal amount of bound DnaK” value on DnaK-DnaJ (20 μM myricetin) was “approximately 40%”. Besides, on DnaK-DnaJ (20 μM myricetin (62 nM without compound)), the “amount of DnaJ required to promote DnaK binding to luciferase” value was 1 µM. Besides, the “weakening of Kapp between DnaJ and DnaK” value at DnaK-DnaJ interaction (25 μM myricetin, Kapp approx. 560 nM without compound) is 5.3 fold. For the same compound, the “effect on binding of DnaJ to DnaK” value on DnaK-DnaJ interaction is on record as “significantly reduced”. Further, the “effect on peptide-mediated stimulation of ATP turnover” value on DnaK [1] is on record as “no effect”. For the same compound, the “binding to J domain by ITC” value in experiment [2] is on record as “failed to bind”. Also, the “tryptophan fluorescence response to ATP binding” value at DnaK [3] is recorded as “responded normally”. Further, on DnaK [4], the “effect on intrinsic ATPase activity of DnaK” value is given as “no effect”. Further, the “effect on stimulation of DnaK by GrpE” value at DnaK-GrpE is reported as “did not influence”.

Consider `O=c1c(O)c(-c2ccc(O)c(O)c2)oc2cc(O)cc(O)c12` [quercetin], for which the midpoint of inhibition on DnaK-DnaJ complex, the IC50, lay at 27.6 µM. Also, the “inhibition (up to, maximal)” value at DnaK-DnaJ complex (DnaK 0.6 μM, DnaJ 1 μM) is reported as “up to 67%”.

In the case of `COc1cc(O)c2c(=O)c(O)c(-c3ccc(O)c(O)c3)oc2c1` [rhamnetin], on DnaK-DnaJ complex (DnaK 0.6 μM, DnaJ 1 μM), the “activity against DnaK-DnaJ” value is “inactive”.

Turning to (±)-catechin, the “effect on binding of DnaJ to DnaK” value at DnaK-DnaJ interaction is “did not inhibit”.
